ROCK2 blocker: inhibitors of human ROCK2 kinase, primary screen, biochemical, high-throughput, luminescence | purified ROCK2, Kinase-Glo ATP depletion luminescence | hit rate 0.35% among 60,000 | inhibition, % at 6 µM | Rho-associated protein kinase 2 (Homo sapiens), O75116 | AID 604, 2007;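 active means inhibition above the screen-wide mean inhibition plus 3 SD, cut at about 18% in these data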;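 further: plate controls were DMSO wells for no effect and Y-27632 control wells after no-enzyme background subtraction for full effect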
PKA kinase inh: inhibitors of human PKA kinase activity, primary screen, biochemical, ATP-depletion luminescence, Kemptide substrate; PKA Kemptide phosphorylation, Kinase-Glo ATP luminescence; inhibition, % at 6 µM; hit rate 0.1% among 65,000; cAMP-dependent protein kinase catalytic subunit alpha (Homo sapiens), P17612;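 active means inhibition above the screen-wide mean inhibition plus 3 SD, cut at about 21% in these data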
SF1 activator: activators of human SF-1, primary screen, cell-based, CHO-K1, Gal4-SF-1 LBD, luciferase luminescence. CHO-K1 Gal4-SF-1 LBD luciferase reporter; % increase over DMSO SF-1-specific signal. hit rate 1.9% among 65,000. AID 522, 2006. activation, % at 10 µM;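 active means activation above the mean activation of all tested compounds plus 3 SD, cut at about 50% in these data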
Target sequence (Q13285 whole entry, looked up, the tested form may be a part): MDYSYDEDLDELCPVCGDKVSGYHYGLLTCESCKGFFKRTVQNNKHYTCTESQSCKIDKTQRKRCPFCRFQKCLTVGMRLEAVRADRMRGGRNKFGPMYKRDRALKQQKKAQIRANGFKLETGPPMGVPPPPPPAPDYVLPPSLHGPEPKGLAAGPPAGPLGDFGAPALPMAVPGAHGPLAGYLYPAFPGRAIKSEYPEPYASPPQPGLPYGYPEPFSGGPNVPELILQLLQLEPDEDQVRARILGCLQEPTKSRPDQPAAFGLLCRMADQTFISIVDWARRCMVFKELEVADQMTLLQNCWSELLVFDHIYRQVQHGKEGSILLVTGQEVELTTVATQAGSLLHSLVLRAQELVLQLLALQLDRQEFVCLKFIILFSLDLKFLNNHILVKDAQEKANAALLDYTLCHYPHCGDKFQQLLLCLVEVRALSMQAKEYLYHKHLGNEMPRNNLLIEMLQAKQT
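material = CHO-K1 cells with Gal4–hSF-1 LBD chimera plus Gal4-driven luciferase | compound = 10 µM single point, 1% DMSO | incubation = 20 h compound exposure at 37 °C after 1 h cell settling | measured by = SteadyLite luciferase luminescence | evaluation = percent activation relative to DMSO median and mock-transfected background | control set = DMSO negative control and −SF1 background wells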
RORA act: activators of orphan receptor RORA, primary screen, cell-based, luminescence; activation, % at 10 µM; CHO-K1 Gal4-RORA LBD luciferase reporter; percent increase over mock-subtracted basal signal; Nuclear receptor ROR-alpha (Homo sapiens), P35398; hit rate 1.5% among 65,000;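 active means activation above the mean of all tested compounds plus 3 SD, cut at about 49% in these data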;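 further: 0% = DMSO-treated RORA cells and 100% = added signal equal to DMSO minus mock-transfected cells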
JNK3 blocker: JNK3 kinase activity inhibitors, primary screen, biochemical, human, purified enzyme; inhibition, % at 8 µM; HTS; hit rate 0.61% among 60,000; in the data active means inhibition above about 17%;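 further: 0% = DMSO and 100% = reference inhibitor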
MT1-MMP txn act: MT1-MMP promoter reporter activation – cell-based, luciferase luminescence, primary screen. activation factor at 10 µM. HT1080 MT1-MMP promoter luciferase reporter, overnight; active compounds read high. hit rate 0.16% among 86,000;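 active means activation factor of at least 2 for MT1-MMP transcription at 10 µM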
* marks the source's active call; other numbers are inactive results; . = no result given. Sampled rows, rich in hits. Any-hit rate of the full collection: about 2.5%.

SMILES	ROCK2 blocker	PKA kinase inh	SF1 activator	RORA act	JNK3 blocker	MT1-MMP txn act
COc1ccc(-c2csc(N(CCCN(C)C)C(=O)c3cccs3)n2)cc1	13	7	2	-1	11	1.3
COC(=O)CNC(=O)C1(C)C=CC2(CCCCC2)N1C(C)=O (stereo not given)	.	.	.	.	.	1.2
Cc1ccc(C(=O)Nc2sc3c(c2C#N)CCCCC3)cc1C	.	.	.	.	.	2.3*
Cc1c(C(=O)NCc2ccoc2)oc2ccc3c(c12)C(=O)CC(C)(C)O3	-7	5	73*	71*	-3	1.8
c1ccc(-c2ccc(OCCCn3cncn3)cc2)cc1	-2	2	24	13	0	1.4
COc1ccc(NC(=O)c2ccc3nccnc3c2)cc1	.	.	.	.	.	1.7
COc1ccc(Cc2nc(-c3ccccn3)no2)cc1	.	.	.	.	.	1.6
COc1ccc(NC(=O)c2cc3ccccc3o2)cc1	3	5	54*	53*	10	1.1
Cc1nnc(SCc2nc3ccccc3s2)n1-c1ccccc1	0	4	26	76*	-13	1.5
COC(=O)[C@@]1(Cc2ccc(F)cc2)[C@H]2c3cc(C(=O)N4CCCC4)n(Cc4cccc5ccccc45)c3C[C@H]2CN1C(=O)c1ccccc1	.	.	.	.	.	1.2
Cc1cc(C(=O)Nc2sc3c(c2C#N)CCC3)no1	2	3	116*	60*	-2	1.2
Cc1cc(C(=O)Nc2sc3c(c2C#N)CCC(C)C3)no1 (stereo not given)	-2	-2	97*	53*	-2	0.8
Nc1c(S(=O)(=O)c2cccs2)c2nc3ccccc3nc2n1/N=C/c1cccc(O)c1	-2	5	-5	-14	5	1
CCOc1ccccc1N1Cc2ccccc2C1	.	.	.	.	.	1
CCC1=C2CC[C@H]3C(=O)NC(=O)[C@H]3[C@H]2[C@@]2(Cc3ccccc3)C(=NCC3CC3)OC(=O)N2C1=O	.	.	.	.	.	1.2
Cc1ccc(C)c(-c2nnc(OCC(=O)Nc3cc(C)on3)c3ccccc23)c1	3	9	8	-4	1	1.1
Cc1nc2nc(-c3ccccc3)nn2c(C)c1Cl	-1	0	103*	77*	-5	2.2*
C/C(N)=C(/C#N)C(=O)CSc1nnc(Nc2c(C)cccc2C)s1	-2	5	-14	-2	4	1
COC(=O)[C@@]1(Cc2ccc(OC)cc2)[C@H]2c3cc(C(=O)N(C)C)n(Cc4ccc(C)c(F)c4F)c3C[C@H]2CN1C(=O)c1ccccc1	.	.	.	.	.	1.1
O=C(c1ccccc1)c1cc(F)c(N2CCOCC2)cc1Cl	6	6	5	-8	-2	1.1
CCc1nnc(NC(=O)c2ccc(COc3ccc(C)cc3)o2)s1	2	3	52*	14	1	1.2
CCC1=C2CC[C@H]3C(=O)N(CC(=O)OC)C(=O)[C@H]3[C@H]2[C@@]2(C)C(=O)N(CC3CC3)C(=O)N2C1=O	.	.	.	.	.	1.2
Cc1occc1C(=O)Nc1cccc2ccccc12	-2	8	74*	28	0	0.8
C=C1C(=O)C=C2CN(C(=O)c3ccccc3)[C@@](Cc3ccc(OC)cc3)(C(=O)OC)[C@@H]12	.	.	.	.	.	1.1
CCC(c1nnc(SCc2nc3ccccc3s2)n1Cc1ccccc1)N(C)C (stereo not given)	7	7	61*	48	-1	1.7
SMILES	ROCK2 blocker	PKA kinase inh	SF1 activator	RORA act	JNK3 blocker	MT1-MMP txn act
O=C(Nn1c(=S)[nH]c2ccccc2c1=O)c1ccncc1	20*	7	27	34	-3	1.1
Nc1nc(Nc2ccc(Cl)cc2Cl)nc(C(F)(F)F)n1	0	0	85*	56*	-1	1.1
COC(=O)c1cccc(C23CC4(C2)[C@H](CN(CC2CCCCC2)[C@@H]4c2ccccc2)C3c2ccc(C(F)(F)F)cc2)c1 (stereo not given in full)	.	.	.	.	.	1
Clc1ccc(OCc2nc(-c3ccncc3)no2)c(Cl)c1	6	4	86*	48	5	0.7
CCOC(=O)c1sc2nc(N3CCOCC3)c3c(c2c1N)CCN(Cc1ccccc1)C3	.	.	.	.	.	1.1
COCCn1c(C)cc(C(=O)COC(=O)c2ccc3ncsc3c2)c1C	7	8	52*	27	2	1.7
O=C(COc1ccccc1)n1nc(-c2ccc(Cl)cc2)nc1NCc1ccco1	1	-2	31	60*	8	1.2

From PubChem
